How the values were obtained:
Mu-type opioid receptor [1] = molecular target: T1, Mu-type opioid receptor (Rattus norvegicus, UniProt P33535); experiment: Compound was evaluated for Inhibition of Radio Ligand binding of [3H]- DAMGO at Rat brain Opioid receptor mu 1 binding site
In short: (§1)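 Rat brain membranes labeled with [3H]DAMGO (1–3 nM), incubated 4 h at 25 °C in 50 mM Tris-HCl pH 7.4 with protease inhibitor cocktail. Nonspecific binding defined by 20 µM levallorphan. Displacement uses 8–10 test concentrations, run twice, diluted in 10 mM Tris pH 7.4 with 1 mg/mL BSA from 1 mM stocks containing 10% DMSO. IC50 and slope factor from curve fitting.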

[2] = molecular target: Delta-type opioid receptor (Mus musculus, UniProt P32300); experiment: Agonistic activity towards Opioid receptor delta 1 as inhibitory activity towards electrically stimulated mouse vas deferens; type: functional, tissue-based
In short: (§2)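 Electrically stimulated smooth muscle bioassay. Guinea pig ileum longitudinal muscle-myenteric plexus strips come from male Hartley guinea pigs (250–500 g); vas deferens from male ICR mice (25–40 g). Tissues sit in 37 °C oxygenated Krebs bicarbonate (Mg-free for MVD) at 1 g tension (0.5 g MVD). Stimulation is 0.1 Hz, 0.4 ms pulses (2 ms MVD), supramaximal voltage.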

[3] = Relative affinity for mouse vas deferens (delta receptor) and guinea pig ileum (mu receptor); type: tissue-based
In short: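 GPI/MVD IC50 ratio from the electrically stimulated guinea pig ileum and mouse vas deferens bioassays. Both tissues are stimulated at 0.1 Hz and supramaximal voltage, with cumulative agonist dosing.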

[4] = molecular target: Delta-type opioid receptor (Rattus norvegicus, UniProt P33533); experiment: Inhibition of [3H]- DADLE binding to Rat brain Opioid receptor delta 1
Mu-type opioid receptor [5] = molecular target: Mu-type opioid receptor (Cavia porcellus, UniProt P97266); experiment: Agonistic activity for Opioid receptor mu 1 as inhibitory activity towards electrically stimulated guinea pig ileum; type: functional, tissue-based; in short: as §2
[6] = molecular target: Kappa-type opioid receptor (Cavia porcellus, UniProt P41144); experiment: Inhibition of [3H]- U69,593 binding to Guinea pig Opioid receptor kappa 1
[7] = Relative affinity for […] opioid receptors
[8] = molecular target: Mu-type opioid receptor (Cavia porcellus) (UniProt P97266); experiment: Agonistic activity (30 uM) towards mu opioid receptor was determined by evaluating the inhibitory activity towards electrically stimulated guinea pig ileum; type: functional, tissue-based; in short: as §2
Mu-type opioid receptor [9] = molecular target: T1, Mu-type opioid receptor; experiment: Inhibition of [3H]- DAMGO binding to Rat brain Opioid receptor mu 1; in short: as §1
[10] = molecular target: Delta-type opioid receptor (Mus musculus) (UniProt P32300); experiment: Agonistic activity towards Opioid receptor delta 1 was determined by evaluating the inhibitory activity towards electrically stimulated mouse vas deferens; type: functional, tissue-based; settings: concentration not given here; in short: as §2
Delta-type opioid receptor (Mus musculus), sequence (P32300 whole entry): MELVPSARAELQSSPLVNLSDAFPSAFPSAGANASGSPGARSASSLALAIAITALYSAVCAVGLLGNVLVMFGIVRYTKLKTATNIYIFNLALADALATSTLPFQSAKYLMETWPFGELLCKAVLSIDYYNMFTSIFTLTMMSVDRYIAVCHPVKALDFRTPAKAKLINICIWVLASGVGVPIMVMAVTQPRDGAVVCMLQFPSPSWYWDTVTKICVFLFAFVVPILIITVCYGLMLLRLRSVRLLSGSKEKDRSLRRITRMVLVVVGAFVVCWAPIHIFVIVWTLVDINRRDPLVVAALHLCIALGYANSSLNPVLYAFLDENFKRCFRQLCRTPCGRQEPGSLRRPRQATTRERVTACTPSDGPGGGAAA

Delta-type opioid receptor (Rattus norvegicus, UniProt P33533), sequence (P33533 whole entry): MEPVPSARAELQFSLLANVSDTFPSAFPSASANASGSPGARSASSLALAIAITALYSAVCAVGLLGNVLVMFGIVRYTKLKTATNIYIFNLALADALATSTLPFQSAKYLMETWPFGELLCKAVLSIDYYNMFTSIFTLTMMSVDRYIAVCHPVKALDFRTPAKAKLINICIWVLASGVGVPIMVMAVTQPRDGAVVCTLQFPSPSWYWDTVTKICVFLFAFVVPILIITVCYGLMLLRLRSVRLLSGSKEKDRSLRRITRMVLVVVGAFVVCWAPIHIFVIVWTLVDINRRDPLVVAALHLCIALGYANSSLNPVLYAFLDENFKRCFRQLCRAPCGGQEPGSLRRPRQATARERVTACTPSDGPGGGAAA
Mu-type opioid receptor (Cavia porcellus, UniProt P97266), sequence (P97266 whole entry): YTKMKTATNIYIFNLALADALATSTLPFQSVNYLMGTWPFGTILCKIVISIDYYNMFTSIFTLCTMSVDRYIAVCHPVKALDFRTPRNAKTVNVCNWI
Kappa-type opioid receptor, sequence (P41144 whole entry): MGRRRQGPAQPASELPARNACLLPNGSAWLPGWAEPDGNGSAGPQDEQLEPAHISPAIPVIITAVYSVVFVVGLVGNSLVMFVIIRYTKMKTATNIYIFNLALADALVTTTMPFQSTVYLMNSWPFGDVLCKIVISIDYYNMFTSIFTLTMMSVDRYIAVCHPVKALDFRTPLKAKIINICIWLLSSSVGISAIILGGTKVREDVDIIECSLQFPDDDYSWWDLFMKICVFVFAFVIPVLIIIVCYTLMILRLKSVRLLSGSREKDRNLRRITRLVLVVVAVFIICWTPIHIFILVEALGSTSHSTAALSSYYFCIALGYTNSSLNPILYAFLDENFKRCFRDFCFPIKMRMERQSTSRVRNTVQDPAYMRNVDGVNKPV
Delta-type opioid receptor (Mus musculus, UniProt P32300), sequence (P32300 whole entry): as the sequence (P32300 whole entry) above
T1 sequence (P33535 whole entry): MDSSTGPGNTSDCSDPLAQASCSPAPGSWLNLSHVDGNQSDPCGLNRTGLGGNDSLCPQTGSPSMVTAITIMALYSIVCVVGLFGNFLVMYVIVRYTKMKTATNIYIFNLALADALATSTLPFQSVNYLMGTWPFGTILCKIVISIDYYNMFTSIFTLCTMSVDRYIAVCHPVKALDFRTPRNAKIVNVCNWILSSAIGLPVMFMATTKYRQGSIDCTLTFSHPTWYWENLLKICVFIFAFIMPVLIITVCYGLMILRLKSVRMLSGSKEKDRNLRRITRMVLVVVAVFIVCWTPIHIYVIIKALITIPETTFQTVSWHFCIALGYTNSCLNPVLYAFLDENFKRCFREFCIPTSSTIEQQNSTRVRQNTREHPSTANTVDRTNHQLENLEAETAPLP
Mu-type opioid receptor (Cavia porcellus), sequence (P97266 whole entry): as the sequence (P97266 whole entry) above

Structure (SMILES)	IC50 [2] [nM]	Ratio [3]	IC50 [4] [nM]	IC50 (Mu-type opioid receptor [5]) [nM]	IC50 [6] [nM]	Ratio [7]	IC50 (Mu-type opioid receptor [9]) [nM]	also measured
CN1CC[C@]2(c3cccc(O)c3)C[C@H]1Cc1[nH]c3ccccc3c12	393	6	5.6	2350				IC50 (Mu-type opioid receptor [1]): 14.2 nM
COc1ccc2c3c([nH]c2c1)C[C@@H]1C[C@@]3(c2cccc(O)c2)CCN1C	49	> 612	3.7		1160	314	66.4	inhibition [8]: 38%
CN1CCC2(c3cccc(O)c3)CC(=O)CC1C2 (stereo not given)						4.46		
COc1cccc2c3c([nH]c12)CC1CC3(c2cccc(O)c2)CCN1C (racemic) [listing 1 of 2 here]	270		8.7	1950	3960		28.8	
CN1CCC2(c3ccccc3)CC1Cc1[nH]c3ccccc3c12 (racemic)			1970		> 10000	5.08		
COc1ccc2c3c([nH]c2c1)CC1CC3(c2cccc(O)c2)CCN1C (racemic)	118	7.3	6.3	862	> 1000	> 159	48.4	
COc1ccc2[nH]c3c(c2c1)C1(c2cccc(O)c2)CCN(C)C(C3)C1 (racemic) [listing 1 of 2 here]	4370		90.1	6770	> 1000		24.2	
CN1CCC2(c3cccc(O)c3)CC(=O)CC1C2 (racemic)						2.81		
COc1ccc2[nH]c3c(c2c1)C1(c2cccc(O)c2)CCN(C)C(C3)C1 (racemic) [listing 2 of 2 here]		1.5				11.1		
COc1cccc2c3c([nH]c12)CC1CC3(c2cccc(O)c2)CCN1C (racemic) [listing 2 of 2 here]		7.2				455		
COc1cccc2c3c([nH]c12)CC1CC3(c2cccc(O)c2)CCN1C (single isomer, unassigned; (-)) [listing 1 of 2 here]	165		4.4	2890	1770		29.4	
COc1cccc2c3c([nH]c12)CC1CC3(c2cccc(O)c2)CCN1C (single isomer, unassigned; (-)) [listing 2 of 2 here]		17.5				402		
COc1ccc2[nH]c3c(c2c1)C1(c2cccc(O)c2)CCN(C)C(C3)C1 (stereo in doubt; (-)-11) [listing 1 of 2 here]			144	25900	> 2500		474	
COc1ccc2[nH]c3c(c2c1)C1(c2cccc(O)c2)CCN(C)C(C3)C1 (stereo in doubt; (-)-11) [listing 2 of 2 here]						17.4		inhibition [10]: 0%
CC(C)C[C@@H](NC(=O)[C@H](Cc1ccccc1)NC(=O)CNC(=O)[C@@H](C)NC(=O)[C@@H](N)Cc1ccc(O)cc1)C(=O)O [DADLE]					4400			
C=CCN1C[C@H](C)N([C@H](c2ccc(C(=O)N(CC)CC)cc2)c2cccc(OC)c2)C[C@H]1C [SNC-80]				5460	> 1000		2470	
